{
  "source": "BindingDB's records for doi:10.1021/acs.jmedchem.8b00653",
  "about": "(Aix-Marseille University, 2018)",
  "molecular_target": "Bromodomain-containing protein 4 (Homo sapiens, UniProt O60885)",
  "assay": "Inhibition of TEV cleavage site-fused-GST tagged BRD4(BD1) (unknown origin) using SGRGK(Ac)CGK(Ac)-GLGK(Ac)GGAK(Ac)RHRKVG-peptide after 3 hrs by HTRF assay",
  "outline": "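GST-BRD4(BD1) purified on glutathione resin and by size exclusion; tetra-acetylated H4 peptide as ligand. Buffer 50 mM HEPES pH 7.5, 400 mM KF, 0.1% BSA, 0.5% DMSO final; 3 h at room temperature.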",
  "note": "pIC50: −log10 of the molar value.",
  "data": [
    {"smiles": "CCn1cnc2c1c(=O)[nH]c(=O)n2Cc1ccc(CNS(=O)(=O)c2ccc3c(c2)CCCC(=O)N3)cc1", "values": [
      {"measurement": "pIC50", "value": 6.60}
    ]}
  ]
}
